Published values from different studies.
Protocols differ between the studies behind these lines.
Target: cAMP-dependent protein kinase catalytic subunit PRKX (PRKX, Homo sapiens, UniProt P51817)
One construct used (P51817 1-358): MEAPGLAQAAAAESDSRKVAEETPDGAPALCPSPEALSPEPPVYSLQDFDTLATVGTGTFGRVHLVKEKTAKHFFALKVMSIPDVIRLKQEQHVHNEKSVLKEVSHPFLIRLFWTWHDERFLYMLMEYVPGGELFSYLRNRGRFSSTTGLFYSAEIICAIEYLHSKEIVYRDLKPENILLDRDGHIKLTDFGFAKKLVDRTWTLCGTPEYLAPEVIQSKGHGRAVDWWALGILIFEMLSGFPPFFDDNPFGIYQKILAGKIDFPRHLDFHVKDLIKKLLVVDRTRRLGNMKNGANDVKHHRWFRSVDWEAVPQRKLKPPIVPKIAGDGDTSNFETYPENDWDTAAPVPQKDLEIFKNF

SMILES | observed | method | tested at | remaining binding [%]
CN(C)c1ncc(F)c(-c2cnn3ncccc23)n1 | binding | – | 1 µM | 100
O=C(Nc1cnc(Oc2ccc(F)cc2)nc1)N1CCc2ncccc2[C@@H]1c1ccc(F)cc1 | cell-free assay | competition with immobilised ligand | 1 µM | 93
O=C(Nc1c[nH]nc1C(=O)NC1CCNCC1)c1cc(F)cc(F)c1 | binding | competition with immobilised ligand | 1 µM | 94
COc1ccnn2ncc(-c3ccnc(N(C)C)n3)c12 | binding | – | 1 µM | 100
O=C(c1ccc(Nc2ncc(Cl)c(-c3ccc(Cl)s3)n2)cc1)N1CCC(N2CCCC2)CC1 | binding | competition with immobilised ligand | 1 µM | 95
C[C@H]1CCN(c2nccc(-c3cnn4ncccc34)n2)C1 | binding | – | 1 µM | 100
O=C(c1ccc(Nc2ncc(Cl)c(-c3cc4ccccc4s3)n2)cc1)N1CCC(N2CCCC2)CC1 | binding | competition with immobilised ligand | 1 µM | 67
Nc1cnc(N2CCc3cc(S(=O)(=O)Nc4c(F)cc(Cl)cc4F)cc(N4CCCC4=O)c32)nc1 | cell-free assay | competition with immobilised ligand | 1 µM | 99
N[C@H]1CCN(c2nccc(-c3cnn4ncccc34)n2)C1 | binding | – | 1 µM | 100
COc1ncc2cc3ccccc3nc2c1C#N | cell-free assay | competition with immobilised ligand | 5 µM | 82
Cn1cc(Cl)c2c(Oc3c(F)cc(Nc4cc(Cl)nc(N)n4)cc3F)ccnc21 | cell-free assay | competition with immobilised ligand | 0.1 µM | 100
CN(CCCC(F)(F)F)c1nccc(-c2cnn3ncccc23)n1 | binding | – | 1 µM | 100
CCCOc1ccc([C@H]2[C@H](C(=O)O)[C@@H](c3ccc4c(c3)OCO4)CN2CC(=O)Nc2c(CC)cccc2CC)cc1 | cell-free assay | competition with immobilised ligand | 1 µM | 91
O=C(NCCCN1CCOCC1)c1ccc(Nc2ncc(Cl)c(-c3ccc(Cl)s3)n2)cc1 | binding | competition with immobilised ligand | 1 µM | 100
CCN1CCN(Cc2ccc(C(=O)Nc3ccc(C)c(Oc4ccc5c(c4)CC(=O)N5)c3)cc2C(F)(F)F)CC1 | binding | competition with immobilised ligand | 1 µM | 100
O=C(N[C@H]1CCCCC/C=C\C2C[C@@]2(C(=O)O)NC(=O)[C@@H]2C[C@@H](Oc3ccncc3)CN2C1=O)OC1CCCC1 (some centres unmarked) | cell-free assay | competition with immobilised ligand | 1 µM | 80
COc1cnc(Nc2cccc(S(N)(=O)=O)c2)nc1N1CCN(c2ccccc2)CC1 | binding | competition with immobilised ligand | 1 µM | 100
C[C@@H]1CN(c2cc(-c3nn(C)c4ccc(OC5(C)CC5)cc34)ncn2)C[C@H](C)O1 | cell-free assay | competition with immobilised ligand | 1 µM | 92
CN(c1nccc(-c2cnn3ncccc23)n1)C1CC1 | binding | – | 1 µM | 98
FC(F)(F)Oc1cccc(-c2cnc3ccc(-c4ccncc4)nn23)c1 | cell-free assay | competition with immobilised ligand | 5 µM | 85
